# From ChEMBL document CHEMBL1155205, “Structure-activity relationship of isoform selective inhibitors of Rac1/1b GTPase nucleotide binding” (Bioorg Med Chem Lett, 2009)
# Counter-ions that a name gives are not always drawn.
# How the values were obtained:
# HEK293 = assay: Inhibition of Rac GTPase activation in Rac1b overexpressing human HEK293 cells at 50 uM after 5 mins by G-LISA assay; type: cell-based
# Method in brief: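 HEK293 cells overexpressing human Rac1b were grown 5 days in MEM with 10% FBS, L-glutamine and antibiotics. Cells were then exposed to compound or solvent for 5 min. Rac1b GTP loading was measured with a Rac activation kit using a Rac-specific antibody (G-LISA).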
# [1] = biological target: T1, Cell division control protein 42 homolog (Homo sapiens, UniProt P60953); assay: Inhibition of Cdc42 GTPase activity assessed as incorporation of BODIPY-GTP after 40 mins by nucleotide binding competition assay
# Method in brief: (§1)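 Bacterially expressed GST-Cdc42 preincubated 10 min at 20 °C in 20 mM Tris pH 8.6, 50 mM NaCl, 1 mM MgCl2. No GEF was added (intrinsic exchange). BODIPY-GTP was then added with or without compound. Fluorescence was read at ex 485/em 538 nm before and after addition. Maximal RFU at 40 min was compared with control. Means of at least three independent experiments, with SEM.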
# Target sequence in this assay (P60953 whole entry): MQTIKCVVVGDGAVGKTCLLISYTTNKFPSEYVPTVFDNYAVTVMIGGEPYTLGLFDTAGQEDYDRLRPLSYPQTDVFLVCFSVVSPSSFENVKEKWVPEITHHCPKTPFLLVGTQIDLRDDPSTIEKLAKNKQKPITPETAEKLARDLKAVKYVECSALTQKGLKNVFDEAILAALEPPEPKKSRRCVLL
# [2] = biological target: T2, Ras-related C3 botulinum toxin substrate 1 (Homo sapiens, UniProt P63000); assay: Inhibition of Rac1 GTPase activity assessed as incorporation of BODIPY-GTP after 40 mins by nucleotide binding competition assay
# [3] = biological target: T2, Ras-related C3 botulinum toxin substrate 1; assay: Inhibition of Rac1b GTPase activity assessed as incorporation of BODIPY-GTP after 40 mins by nucleotide binding competition assay
# [4] = biological target: T1, Cell division control protein 42 homolog; assay: Inhibition of Cdc42 GTPase activity assessed as incorporation of BODIPY-GTP at 50 uM after 40 mins by nucleotide binding competition assay; method in brief: as §1
# Target sequence in this assay (P60953 whole entry, looked up): as the sequence (P60953 whole entry) above
# [5] = Selectivity of IC50 for Rac1 GTPase activity to IC50 for Rac1b GTPase activity
# Method in brief: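 Ratio of IC50s for inhibiting BODIPY-GTP binding to bacterially expressed GST-Rac1 and GST-Rac1b. Rac1 binding was stimulated by His6-Tiam1 DH/PH, while Rac1b used intrinsic exchange. Protein was pre-incubated 10 min at 20 °C in 20 mM Tris pH 8.6, 50 mM NaCl, 1 mM MgCl2, then BODIPY-GTP ± compound was added. Fluorescence (ex 485/em 538 nm) was read as maximal RFU at 40 min; means of ≥3 independent experiments.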
Compound,inhibition (HEK293),IC50 [1],inhibition [4],other results
Oc1cc2c(cc1O)C1Cc3ccc(O)c(O)c3CN1CC2 (centres undefined) [TETRAHYDROXYCANADINE HYDROCHLORIDE],< 20%,> 100 µM,,
Nc1nc2c(ncn2[C@H]2O[C@@H](COP(=O)(O)OP(=O)(O)O)[C@H](O)[C@@H]2O)c(=O)[nH]1,,1.4 µM,,IC50 [2]: 2.7 µM; IC50 [3]: 1.8 µM
Oc1cc2c(cc1O)-c1cc3ccc(O)c(O)c3c[n+]1CC2,< 20%,6 µM,> 100%,
Cc1c2cc(O)c(O)cc2cc(-c2ccc(O)c(O)c2)[n+]1C,,,12%,
COc1cc2cc(-c3ccc4ccccc4c3)nc(C)c2cc1OC,< 20%,> 100 µM,29%,
C[n+]1cc2c3c(ccc2c2ccc4cc5c(cc4c21)OCO5)OCO3,50%,,63%,Ratio IC50 [5]: 13
COc1ccc2c(c[n+](C)c3c4cc5c(cc4ccc23)OCO5)c1OC [CHELERYTHRINE CHLORIDE],40%,> 100 µM,35%,Ratio IC50 [5]: > 14; IC50 [2]: > 100 µM; IC50 [3]: 7 µM
COc1cc2cc(-c3ccc(O)c(O)c3)[n+](C)c(C)c2cc1OC,,,5%,
COc1cc2cc(-c3ccc4c(c3)OCO4)nc(C)c2cc1OC,,,14%,
Cc1nc(-c2ccc(O)c(O)c2)cc2cc(O)c(O)cc12,,,15%,
COc1ccc2cc3[n+](cc2c1OC)CCc1cc2c(cc1-3)OCO2,,,8%,
COc1cc2c(cc1OC)-c1cc3ccc(OC)c(OC)c3c[n+]1CC2,,,8%,
C[n+]1cc2c(O)c(O)ccc2c2ccc3cc(O)c(O)cc3c21,< 20%,,73%,
COc1ccc2c(c1OC)CN1CCc3cc4c(cc3C1C2)OCO4 (racemic),,,4%,
COc1cc2cc3c4ccc(OC)c(OC)c4cc[n+]3c(C)c2cc1OC,,,23%,
COc1ccc2cc3[n+](cc2c1OC)CCc1cc(O)c(O)cc1-3,35%,> 100 µM,31%,IC50 [2]: 63 µM; IC50 [3]: 31 µM
COc1ccc2c(c[n+](C)c3c4cc(O)c(O)cc4ccc23)c1OC,39%,73 µM,38%,
COc1cc2cc(-c3cccc(C(C)=O)c3)[n+](C)c(C)c2cc1OC,,,7%,
COc1cc2cc(-c3ccc(Cl)c(Cl)c3)nc(C)c2cc1OC,,,5%,
COc1cc2cc(-c3ccc4c(c3)OCO4)[n+](C)c(C)c2cc1OC,,,0.3%,
Cc1c2cc(O)c(O)cc2cc2c3ccc(O)c(O)c3cc[n+]12,< 20%,26 µM,70%,
COc1cc2cc(-c3cccc(C(C)=O)c3)nc(C)c2cc1OC,,,7%,
COc1ccc2c(c1OC)C(c1ccccc1)N1CCc3cc4c(cc3C1C2)OCO4 (centres undefined),,,9%,
COc1cc2cc(-c3ccc(O)c(O)c3)nc(C)c2cc1OC,61%,> 100 µM,15%,
